The values below come from ChEMBL document CHEMBL1158546, “Discovery of novel and potent leukotriene B4 receptor antagonists. Part 1” (J Med Chem, 2010).

In brackets after ≈: the same amount, converted by molar mass. Activity calls are given as the source filed them.

One data set deals with T1, Cytochrome P450 1A2 (Homo sapiens, UniProt P05177).
T1 sequence (P05177 whole entry): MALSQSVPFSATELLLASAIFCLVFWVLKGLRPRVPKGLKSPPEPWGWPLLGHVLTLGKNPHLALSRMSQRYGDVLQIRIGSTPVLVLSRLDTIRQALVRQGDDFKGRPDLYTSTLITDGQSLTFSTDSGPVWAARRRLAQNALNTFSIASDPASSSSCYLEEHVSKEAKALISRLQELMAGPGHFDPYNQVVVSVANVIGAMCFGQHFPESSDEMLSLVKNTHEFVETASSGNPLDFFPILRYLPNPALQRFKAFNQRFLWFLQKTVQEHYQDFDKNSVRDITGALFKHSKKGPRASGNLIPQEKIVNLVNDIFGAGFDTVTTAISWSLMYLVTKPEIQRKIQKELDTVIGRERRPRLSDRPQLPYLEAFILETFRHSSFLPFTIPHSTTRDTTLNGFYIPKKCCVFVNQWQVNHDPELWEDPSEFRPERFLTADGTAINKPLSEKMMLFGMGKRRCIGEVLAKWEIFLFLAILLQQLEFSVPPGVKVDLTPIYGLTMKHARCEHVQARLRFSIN
Nature of the data set: Inhibition of CYP1A2 by fluorescence method. The data set is classed as ADME. In short, it runs like this:
(§1)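 Cytochrome P450 high-throughput panel (1A2, 2D6, 2C9, 2C19, 3A4) using fluorogenic substrates; IC50 reported.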

The target of a further data set is Cytochrome P450 3A4 (Homo sapiens, UniProt P08684). Nature of the data set: Inhibition of CYP3A4 fluorescence method. In kind it is ADME. In a few lines:
(§2)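 High-throughput CYP panel covering 1A2, 2D6, 2C9, 2C19 and 3A4, using fluorogenic substrates. IC50 was determined in μM.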

Another data set deals with Cavia porcellus. Nature of the data set: Antiinflammatory activity against LTB4-evoked eosinophilic pulmonary inflammation in Hartley guinea pig at 10 mg/kg, po after 1 hr treated before LTB4 challenge. Details: dose 10 mg/kg. In kind it is functional, organism-based. In short, it runs like this:
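Male Hartley guinea pigs (250-350 g) were dosed orally with 10 mg/kg in 2% Klucel LF/0.1% Tween-80. One hour later they were exposed to 10 μg/mL LTB4 aerosol for 20 min. BAL (3 × 5 mL HBSS) was done 2 h after challenge under pentobarbital. Cells were counted, and differentials of at least 300 cells were taken on Wright-stained cytospins. Analysis by two-way ANOVA/Bonferroni; 4-20 animals per group.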

Data set [1] is described as follows: Half life in Sprague-Dawley rat at 10 mg/kg, po. In kind it is ADME, organism-based. Details: dose 10 mg/kg, route oral. The note with it: in vivo. In short, it runs like this:
(§3)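 Rat single-dose PK, n = 3, with oral dosing at 10 mg/kg and intravenous dosing at 2.5 or 5 mg/kg.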

The nature of data set [2]: Clearance in Sprague-Dawley rat at 2.5 mg/kg, iv. The data set is classed as ADME, organism-based. More on the design: dose 2.5 mg/kg, route intravenous. The note with it: in vivo.
The nature of data set [3]: Half life in Sprague-Dawley rat at 2.5 mg/kg, iv. The data set is classed as ADME, organism-based. The note with it: in vivo. Details: dose 2.5 mg/kg, route intravenous.
Data set [4] is described as follows: Tmax in Sprague-Dawley rat at 10 mg/kg, po. In kind it is ADME, organism-based. Details: dose 10 mg/kg, route oral. The note with it: in vivo. In short, it runs like this: as §3
A further data set concerns the target Cytochrome P450 2C9 (Homo sapiens, UniProt P11712). Nature of the data set: Inhibition of CYP2C9 fluorescence method. In kind it is ADME.
A short description of data set [5]: Cmax in Sprague-Dawley rat at 10 mg/kg, po. The data set is classed as ADME, organism-based. Details: dose 10 mg/kg, route oral. The following applies: in vivo. In a few lines: as §3
Data set [6] can be described thus: Oral bioavailability in Sprague-Dawley rat at 10 mg/kg, po. In kind it is ADME, organism-based. The following applies: in vivo. In short, it runs like this: as §3
A short description of data set [7]: Volume of distribution at steady state in Sprague-Dawley rat at 2.5 mg/kg, iv. The data set is classed as ADME, organism-based. The following applies: in vivo, read-out: Vdss. More on the design: dose 2.5 mg/kg, route intravenous.
The target in data set [8] is T2, Voltage-gated inwardly rectifying potassium channel KCNH2 (Homo sapiens, UniProt Q12809). Nature of the data set: Inhibition of human ERG expressed in CHO cells at 3 uM assessed as reduction of current amplitude.
The subject of another data set is Cynomolgus monkey. Nature of the data set: Antiinflammatory activity against ascaris suum antigen-evoked increase in neutrophils at bronchoalveolar lavage in cynomolgus monkey at 10 mg/kg, po after 1 hr treated before LTB4 challenge. In kind it is functional, organism-based. Details: dose 10 mg/kg. The note with it: Macaca fascicularis, in the assay text read “before Ascaris suum antigen challenge” for “before LTB4 challenge”. In short, it runs like this: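 Male cynomolgus monkeys (4-10 kg) naturally hypersensitive to Ascaris suum had baseline BAL 24 h before challenge. They were dosed orally with 10 mg/kg in 15% Labrasol in PEG. One hour later, under ketamine/xylazine, they received antigen aerosol for 90 s by endotracheal tube. BAL neutrophil percentage came from 300-cell LeukoStat differentials, with hemocytometer totals. Analysis by two-way ANOVA/Bonferroni; 3-21 animals per group.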

Data set [9] can be described thus: Solubility of compound in small intestinal contents in the fasted state at pH 6.5. In kind it is ADME. In a few lines: (§4)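 Solubility measured in simulated intestinal fluid at pH 5.0 (fed) or pH 6.5 (fasted), reported in μg/mL.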
For data set [10], the target named is T3, Leukotriene B4 receptor 1 (Homo sapiens, UniProt Q15722). Nature of the data set: Antagonist activity at BLT1 receptor expressed in human HL60 cells assessed as inhibition of LTB4-stimulated calcium flux after 30 mins. The note with it: read-out: IC50. The data set is classed as functional, cell-based, HL-60. In a few lines: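 HL-60 cells grown in RPMI-1640 with 20% FBS were plated at 2.0 × 10^5 cells/ml with 1 μM retinoic acid. They were dye-loaded in HBSS/20 mM HEPES/5 mM probenecid (0.05% BSA in the replacement buffer) for 1 h at 37 C. Compound (5 × 10^-11 to 3 × 10^-6 M final) was added for 30 min at room temperature, then 0.5 μM LTB4. Fluorescence was read every 1.5 s for 100 s and peak increase scored as % inhibition versus DMSO control.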

Another data set has as its system Neutrophil. Nature of the data set: Inhibition of LTB4-stimulated human neutrophils migration after 30 mins by using CyQuant GR fluorescent dye. The following applies: Homo sapiens, Neutrophil, 0.5 h; read-out: IC50. In kind it is functional, cell-based. In short, it runs like this:
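Human blood neutrophils (95-97% pure, isolated over Lympholyte-poly) at 5 × 10^6 cells/mL were preincubated with compound (3 × 10^-12 to 1 × 10^-6 M final) for 30 min at 37 C. Migration toward 100 ng/mL LTB4 across a polycarbonate membrane ran 90 min at 37 C. Migrated cells were lysed with CyQuant GR and read at 480/520 nm. IC50 was taken from a sigmoidal fit of % inhibition.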

In data set [11] the target is T3, Leukotriene B4 receptor 1. Nature of the data set: Antagonist activity at FLAG-tagged human BLT1 receptor expressed in HEK293 cells assessed as inhibition of LTB4-stimulated calcium mobilization preincubated for 10 mins before LTB4 challenge. The data set is classed as functional, cell-based. (In general: A change in cytosolic calcium serves as a functional read-out for many receptors and channels.)

The target of data set [12] is T2, Voltage-gated inwardly rectifying potassium channel KCNH2. Nature of the data set: Inhibition of human ERG expressed in CHO cells assessed as reduction of current amplitude.
Another data set concerns the target Cytochrome P450 2D6 (Homo sapiens, UniProt P10635). Nature of the data set: Inhibition of CYP2D6 fluorescence method. In kind it is ADME. In a few lines: as §2
The target of another data set is Cytochrome P450 2C19 (Homo sapiens, UniProt P33261). Nature of the data set: Inhibition of CYP2C19 fluorescence method. The data set is classed as ADME. In short, it runs like this:
as §1

The target in data set [13] is T4, Leukotriene B4 receptor 2 (Homo sapiens, UniProt Q9NPC1).
T4 sequence (Q9NPC1 whole entry): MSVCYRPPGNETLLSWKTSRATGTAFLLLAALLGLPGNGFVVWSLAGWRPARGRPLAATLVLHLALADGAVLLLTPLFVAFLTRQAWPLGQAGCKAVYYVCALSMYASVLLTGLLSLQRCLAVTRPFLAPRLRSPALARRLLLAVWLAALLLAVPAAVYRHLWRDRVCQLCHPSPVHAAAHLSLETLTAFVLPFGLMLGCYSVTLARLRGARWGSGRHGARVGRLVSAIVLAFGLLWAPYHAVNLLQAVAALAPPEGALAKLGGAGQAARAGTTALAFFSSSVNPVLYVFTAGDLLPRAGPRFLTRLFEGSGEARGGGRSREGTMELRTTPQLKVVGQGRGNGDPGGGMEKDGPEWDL
Nature of the data set: Antagonist activity at FLAG-tagged human BLT2 receptor expressed in HEK293 cells assessed as inhibition of LTB4-stimulated calcium mobilization preincubated for 10 mins before LTB4 challenge. In kind it is functional, cell-based.

The nature of data set [14]: Solubility of compound in small intestinal contents in the fed state at pH 5. The data set is classed as ADME. In a few lines:
as §4

T2 sequence (Q12809 whole entry): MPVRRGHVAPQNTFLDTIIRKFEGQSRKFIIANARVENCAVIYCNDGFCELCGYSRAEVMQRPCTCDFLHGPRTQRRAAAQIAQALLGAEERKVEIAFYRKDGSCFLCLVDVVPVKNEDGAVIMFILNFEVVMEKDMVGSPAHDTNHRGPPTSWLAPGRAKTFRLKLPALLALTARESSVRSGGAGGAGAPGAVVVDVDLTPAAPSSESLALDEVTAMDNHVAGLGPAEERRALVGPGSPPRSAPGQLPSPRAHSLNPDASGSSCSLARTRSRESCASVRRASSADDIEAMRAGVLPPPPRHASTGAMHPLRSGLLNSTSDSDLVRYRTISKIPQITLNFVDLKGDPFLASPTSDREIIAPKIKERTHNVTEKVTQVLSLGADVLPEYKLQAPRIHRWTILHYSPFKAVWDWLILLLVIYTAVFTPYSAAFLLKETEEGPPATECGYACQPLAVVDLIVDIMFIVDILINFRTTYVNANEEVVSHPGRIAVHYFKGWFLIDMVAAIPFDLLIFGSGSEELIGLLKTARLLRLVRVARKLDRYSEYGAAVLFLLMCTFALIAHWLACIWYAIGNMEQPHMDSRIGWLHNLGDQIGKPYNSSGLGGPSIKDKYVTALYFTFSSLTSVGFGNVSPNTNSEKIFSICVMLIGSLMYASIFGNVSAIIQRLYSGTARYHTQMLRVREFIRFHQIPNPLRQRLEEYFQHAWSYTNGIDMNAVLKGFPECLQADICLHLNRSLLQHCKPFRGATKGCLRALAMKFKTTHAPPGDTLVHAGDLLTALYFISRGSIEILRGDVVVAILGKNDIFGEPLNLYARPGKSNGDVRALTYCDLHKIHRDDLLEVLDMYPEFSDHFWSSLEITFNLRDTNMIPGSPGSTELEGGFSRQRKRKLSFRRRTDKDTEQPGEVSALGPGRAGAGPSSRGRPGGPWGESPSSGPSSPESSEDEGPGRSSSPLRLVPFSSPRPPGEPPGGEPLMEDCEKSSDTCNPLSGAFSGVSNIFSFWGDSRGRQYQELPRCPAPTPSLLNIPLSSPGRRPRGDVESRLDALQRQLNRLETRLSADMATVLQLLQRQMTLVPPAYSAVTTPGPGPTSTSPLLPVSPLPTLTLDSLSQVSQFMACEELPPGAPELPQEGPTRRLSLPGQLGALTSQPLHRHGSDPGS
T3 sequence (Q15722 whole entry): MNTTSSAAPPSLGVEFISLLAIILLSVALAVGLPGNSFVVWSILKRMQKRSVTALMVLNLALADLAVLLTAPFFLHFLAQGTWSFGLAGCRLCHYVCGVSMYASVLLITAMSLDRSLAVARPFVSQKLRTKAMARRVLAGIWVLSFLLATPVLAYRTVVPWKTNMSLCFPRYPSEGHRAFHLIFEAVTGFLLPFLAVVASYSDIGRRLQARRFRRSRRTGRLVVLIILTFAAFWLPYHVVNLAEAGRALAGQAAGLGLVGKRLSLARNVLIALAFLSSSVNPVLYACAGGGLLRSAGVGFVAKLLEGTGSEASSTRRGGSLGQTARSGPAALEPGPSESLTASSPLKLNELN
Chain of Cytochrome P450 2D6 (P10635 whole entry): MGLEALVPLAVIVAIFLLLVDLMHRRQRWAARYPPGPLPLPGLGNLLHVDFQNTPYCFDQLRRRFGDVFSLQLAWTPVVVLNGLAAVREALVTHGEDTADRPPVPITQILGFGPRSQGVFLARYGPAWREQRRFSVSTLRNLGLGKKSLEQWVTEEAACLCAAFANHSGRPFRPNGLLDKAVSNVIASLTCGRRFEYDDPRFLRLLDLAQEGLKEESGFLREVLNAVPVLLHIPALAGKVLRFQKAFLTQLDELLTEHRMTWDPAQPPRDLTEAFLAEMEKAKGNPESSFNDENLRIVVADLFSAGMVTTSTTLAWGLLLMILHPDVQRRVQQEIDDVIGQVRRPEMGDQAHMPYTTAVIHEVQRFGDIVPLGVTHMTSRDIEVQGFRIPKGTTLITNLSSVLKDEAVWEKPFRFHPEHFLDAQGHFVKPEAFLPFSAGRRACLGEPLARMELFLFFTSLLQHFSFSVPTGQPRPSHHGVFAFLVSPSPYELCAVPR
Chain of Cytochrome P450 2C19 (P33261 whole entry): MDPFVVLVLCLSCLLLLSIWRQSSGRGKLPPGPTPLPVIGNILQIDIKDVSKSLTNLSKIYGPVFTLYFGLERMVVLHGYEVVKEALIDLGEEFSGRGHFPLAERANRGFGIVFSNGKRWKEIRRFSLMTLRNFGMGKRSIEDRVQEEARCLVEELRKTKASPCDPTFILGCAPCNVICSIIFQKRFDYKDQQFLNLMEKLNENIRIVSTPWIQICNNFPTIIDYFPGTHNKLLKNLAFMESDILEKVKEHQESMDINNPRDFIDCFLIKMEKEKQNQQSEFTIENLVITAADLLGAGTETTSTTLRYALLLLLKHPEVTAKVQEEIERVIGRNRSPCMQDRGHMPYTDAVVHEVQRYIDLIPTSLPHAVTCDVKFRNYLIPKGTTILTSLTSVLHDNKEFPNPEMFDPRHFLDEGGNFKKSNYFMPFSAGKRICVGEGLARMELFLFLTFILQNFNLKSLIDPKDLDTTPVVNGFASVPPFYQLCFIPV
Chain of Cytochrome P450 2C9 (P11712 whole entry): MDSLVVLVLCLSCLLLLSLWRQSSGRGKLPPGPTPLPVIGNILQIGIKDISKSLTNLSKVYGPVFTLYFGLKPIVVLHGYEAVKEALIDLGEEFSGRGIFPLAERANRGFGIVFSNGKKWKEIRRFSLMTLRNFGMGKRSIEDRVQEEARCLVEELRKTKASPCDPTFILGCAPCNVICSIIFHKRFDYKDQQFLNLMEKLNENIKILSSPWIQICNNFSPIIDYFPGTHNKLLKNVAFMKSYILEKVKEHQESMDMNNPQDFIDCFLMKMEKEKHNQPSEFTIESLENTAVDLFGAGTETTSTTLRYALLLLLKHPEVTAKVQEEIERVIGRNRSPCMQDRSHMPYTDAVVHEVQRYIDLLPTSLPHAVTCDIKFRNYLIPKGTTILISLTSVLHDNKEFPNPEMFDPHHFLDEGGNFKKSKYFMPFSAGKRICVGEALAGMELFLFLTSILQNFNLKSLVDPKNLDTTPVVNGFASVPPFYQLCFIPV
Chain of Cytochrome P450 3A4 (P08684 whole entry): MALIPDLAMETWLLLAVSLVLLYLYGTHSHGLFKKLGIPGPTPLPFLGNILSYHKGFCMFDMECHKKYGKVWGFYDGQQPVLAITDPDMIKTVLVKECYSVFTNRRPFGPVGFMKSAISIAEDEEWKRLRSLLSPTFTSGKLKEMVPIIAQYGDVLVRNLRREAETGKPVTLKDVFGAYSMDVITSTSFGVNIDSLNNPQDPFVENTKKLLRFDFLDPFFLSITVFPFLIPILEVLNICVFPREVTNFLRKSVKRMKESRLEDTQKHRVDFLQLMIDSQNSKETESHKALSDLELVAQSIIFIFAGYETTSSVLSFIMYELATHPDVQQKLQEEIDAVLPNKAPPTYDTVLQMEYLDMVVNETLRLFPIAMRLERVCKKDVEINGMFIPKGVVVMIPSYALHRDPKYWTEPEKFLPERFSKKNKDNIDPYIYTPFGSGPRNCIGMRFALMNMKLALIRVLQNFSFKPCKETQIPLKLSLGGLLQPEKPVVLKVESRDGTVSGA

In general, IC50 refers to the concentration needed to halve the response being measured. By half-life is commonly meant the time needed for the level to fall by half in the phase considered. As a reminder, the clearance is the rate of elimination divided by the concentration. The Tmax is the time at which the peak concentration occurs. For orientation: Cmax means the peak of the concentration-time curve. Usually bioavailability stands for the share of a dose that reaches the circulation, judged against a reference dose that is usually intravenous. The solubility is the dissolved amount per volume that the medium holds. In the case of `O=C(O)CCCOc1cccc(CCCCCCOc2cc(-c3ccccc3)cc(-c3ccccc3)n2)c1CCC(=O)O`, the IC50 against Cytochrome P450 1A2 was over 7.5 µM; on Cytochrome P450 3A4 it was over 7.5 µM; on Cytochrome P450 2C9 it was over 12.5 µM; in data set [10] it was 0.00048 µM; in the data set on Neutrophil it was 0.0018 µM; in data set [11] it was 0.205 µM. In addition, the IC50 was over 3 µM in data set [12], over 7.5 µM against Cytochrome P450 2D6, over 7.5 µM at Cytochrome P450 2C19 and 3.06 µM in [13]. In addition, the outcome with Cavia porcellus and with Cynomolgus monkey was Active. Further, the values for the half-life in data set [1] and in data set [3] were 2.9 h and 2.1 h, respectively. In data set [2], this molecule showed a clearance of 0.452 L/h/kg. Also, the Tmax in data set [4] is 2.3 h. The molecule further yielded a Cmax in [5] of 2.11 µM. Besides, the bioavailability in [6] stood at 28%. Also, the Vd in data set [7] is 0.3 L/kg. For the same molecule, the INH result in data set [8] was “Not Active”. The figures for the solubility in [9] and in data set [14] were 0.0165 mg/mL (≈ 28.4 µM) and 0.0277 mg/mL (≈ 47.6 µM), respectively.
